Experimental data: ChEMBL document CHEMBL3259694, “Design and synthesis of molecular probes for the determination of the target of the anthelmintic drug praziquantel” (Bioorg Med Chem Lett, 2014)
pEC50: −log10 of the molar value. Each block holds one molecule with its values, some of them ahead of it. Activity calls are given as the source filed them. The calls are words filed in the database; no cut-off is given here.

Assays:
[1] = test system: Schistosoma mansoni; test: Anthelmintic activity against sexually mature Schistosoma mansoni PR-1 adult worm assessed as parasite death incubated for overnight measured after 7 days drug wash-out period by stereomicroscopic analysis; format: functional, organism-based; settings: PR-1, 168 h
Outline: (§1)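 Adult male worms exposed in vitro overnight to a range of concentrations, then washed and kept 7 days in drug-free medium. Motility, contraction and survival were scored at day 7. EC50 was taken from dose-response curves of percent worms alive at day 7 against log concentration, as mean and SEM of three replicates, with 95% confidence intervals.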

[2] = Solubility in 1% DMSO at >300 uM; format: physicochemical
[3] = Solubility in 1% DMSO at 300 uM; format: physicochemical
[4] = test system: Schistosoma mansoni; test: Anthelmintic activity against sexually mature Schistosoma mansoni PR-1 adult worm assessed as loosely curled worm with little movement at >100 uM incubated for overnight measured after 7 days drug wash-out period by stereomicroscopic analysis; format: functional, organism-based; outline: as §1
[5] = test system: Schistosoma mansoni; test: Anthelmintic activity against sexually mature Schistosoma mansoni PR-1 adult worm assessed immediate worm contraction by stereomicroscopic analysis; format: functional, organism-based
Outline: (§2)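 Adult male worms were watched for contraction, shortening or paralysis at once on addition of the compound. Worms were then kept overnight in its presence before washout.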

[6] = test system: Schistosoma mansoni; test: Anthelmintic activity against sexually mature Schistosoma mansoni PR-1 adult worm assessed immediate worm shortening by stereomicroscopic analysis; format: functional, organism-based; outline: as §2
[7] = test system: Schistosoma mansoni; test: Anthelmintic activity against sexually mature Schistosoma mansoni PR-1 adult worm assessed as worm contractility without movement at >40 uM incubated for overnight measured after 7 days drug wash-out period by stereomicroscopic analysis; format: functional, organism-based; outline: as §1
[8] = test system: Schistosoma mansoni; test: Anthelmintic activity against sexually mature Schistosoma mansoni PR-1 adult worm assessed immediate worm paralysis by stereomicroscopic analysis; format: functional, organism-based; outline: as §2
[9] = test system: Schistosoma mansoni; test: Anthelmintic activity against sexually mature Schistosoma mansoni PR-1 adult worm assessed as worm contractility and little movement at >60 uM incubated for overnight measured after 7 days drug wash-out period by stereomicroscopic analysis; format: functional, organism-based; outline: as §1
[10] = test system: Schistosoma mansoni; test: Anthelmintic activity against sexually mature Schistosoma mansoni PR-1 adult worm assessed as parasite death by measuring worm contractility at 1 uM incubated for overnight measured after 7 days drug wash-out period by stereomicroscopic analysis; format: functional, organism-based; outline: as §1
[11] = test system: Schistosoma mansoni; test: Anthelmintic activity against sexually mature Schistosoma mansoni PR-1 adult worm assessed as parasite death by measuring worm contractility at 0.3 uM incubated for overnight measured after 7 days drug wash-out period by stereomicroscopic analysis; format: functional, organism-based; outline: as §1

solubility [2]: soluble
Compound: C#CCN(Cc1ccc(C(=O)N2CC(=O)N3CCc4ccccc4[C@@H]3C2)cc1)C(=O)CCCCCNC(=O)CCC1(C)N=N1
pEC50 [1]: < 3.52

solubility [3]: soluble
Compound: C#CCN(C(=O)c1ccc(C2(C(F)(F)F)N=N2)cc1)c1ccc(C(=O)N2CC(=O)N3CCc4ccccc4[C@@H]3C2)cc1
pEC50 [1]: 3.88
Activity [4]: Active
Activity [5]: inactive
Activity [6]: inactive

Compound: Cc1cc(C)n2c1C=C1C=CC(CCC(=O)N3CC(=O)N4CCc5ccccc5[C@@H]4C3)=[N+]1[B-]2(F)F
pEC50 [1]: 4.27
Activity [7]: Active
Activity [5]: inactive
Activity [8]: inactive

Compound: O=C(C1CCCCC1)N1CC(=O)N2CCc3ccccc3[C@H]2C1
Activity [9]: Active
pEC50 [1]: 4.11

Compound: O=C(C1CCCCC1)N1CC(=O)N2CCc3ccccc3C2C1 (racemic) [PRAZIQUANTEL]
Activity [10]: Active
pEC50 [1]: 5.60

Compound: O=C(C1CCCCC1)N1CC(=O)N2CCc3ccccc3[C@@H]2C1 [PRAZIQUANTEL, (R)-]
Activity [11]: Active
pEC50 [1]: 6.30
